Experimental data taken from ChEMBL document CHEMBL4251649, “Discovery and optimization of phthalazinone derivatives as a new class of potent dengue virus inhibitors” (Eur J Med Chem, 2018).

Assays:
dengue virus type 2 = test: Antiviral activity against DENV2 D2Y98P infected in human HuH7 cells assessed as inhibition of viral RNA replication incubated for 48 hrs by qRT-PCR method; format: functional, organism-based; conditions: Huh-7, 48 h
Method in brief: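 Huh7 cells (4×10^4/well, 2% FBS DMEM, overnight) infected with DENV-2 D2Y98P at MOI 2 for 2 h, washed, then given compound in fresh medium; after 48 h the supernatant viral genomic RNA was extracted and quantified by one-step qRT-PCR; IC50 and IC90 were taken as 50% and 90% inhibition of RNA replication.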

[1] = Cytotoxicity against human HuH7 cells assessed as reduction in cell viability after 48 hrs by MTT assay; format: cell-based, Huh-7
Method in brief: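 The Huh7 cells were seeded and treated with compound in the same way as the antiviral assay, and viability was read by MTT reduction. CC50 is the compound concentration that lowered the readout to half of the no-compound control.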

[2] = Selectivity index, CC50 for human HuH7 cells to IC50 for DENV2 D2Y98P; format: toxicity; conditions: read-out: Ratio CC50/IC50
Method in brief: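 SI is calculated as CC50 (MTT cytotoxicity in Huh7) divided by IC50 (qRT-PCR of DENV-2 D2Y98P supernatant RNA, Huh7, MOI 2, 48 h).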

Mus musculus [3] = test: Plasma clearance in CD-1 mouse at 2 mg/kg, iv; format: ADME, organism-based; conditions: in vivo
Method in brief: (§1)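 Male CD-1 mice (18–22 g, n=3/group), fasted 12 h, were given 2 mg/kg IV. Femoral-vein blood (EDTA) was collected at 3 min, 0.25, 0.75, 2, 4, 8 and 24 h. Plasma was mixed with methanol:acetonitrile (1:1), stored at -20°C, and analysed by non-compartmental methods.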

Mus musculus [4] = test: Volume of distribution at steady state in CD-1 mouse at 2 mg/kg, iv; format: ADME, organism-based; conditions: in vivo; method in brief: as §1
[5] = Tmax in CD-1 mouse at 10 mg/kg, po; format: ADME, organism-based; conditions: in vivo
Method in brief: (§2)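 Male CD-1 mice (18–22 g, n=3/group), fasted 12 h and fed 2 h after dosing, received 10 mg/kg orally. Femoral-vein blood (EDTA) was drawn at 0.25, 0.5, 1, 2, 4, 8 and 24 h. Plasma was mixed with methanol:acetonitrile (1:1) and stored at -20°C. Parameters came from non-compartmental analysis.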

Mus musculus [6] = test: Half life in CD-1 mouse at 2 mg/kg, iv; format: ADME, organism-based; conditions: in vivo; method in brief: as §1
[7] = Half life in CD-1 mouse at 10 mg/kg, po; format: ADME, organism-based; conditions: in vivo; method in brief: as §2
[8] = Cmax in CD-1 mouse at 10 mg/kg, po; format: ADME, organism-based; design: dose 10 mg/kg, route oral; conditions: in vivo; method in brief: as §2
Mus musculus [9] = test: AUClast in CD-1 mouse at 2 mg/kg, iv; format: ADME, organism-based; design: dose 2 mg/kg, time 0 - last, route intravenous; conditions: in vivo; method in brief: as §1
[10] = AUClast in CD-1 mouse at 10 mg/kg, po; format: ADME, organism-based; design: dose 10 mg/kg, time 0 - last, route oral; conditions: in vivo; method in brief: as §2
[11] = Oral bioavailability in CD-1 mouse at 10 mg/kg; format: ADME, organism-based; conditions: in vivo; method in brief: as §2

Compound | IC50 (dengue virus type 2) [nM] | IC90 (dengue virus type 2) [µM] | CC50 at 48 h [1] [µM] | selectivity ratio [2] | further results
CN(C)CCCCOC(=O)Nc1ccc(-n2nc(-c3ccc(F)cc3)c3ccccc3c2=O)cc1 | 1340 | 12.6 | 21.8 | 16.2 | 
CN(C)CCCCOC(=O)Nc1ccc(Cn2nc(-c3cccnc3)c3ccccc3c2=O)cc1 | 6320 | 30.2 | 68 | 10.7 | 
CN(C)CCCCOC(=O)Nc1ccc(Cn2nc(-c3cnn(C)c3)c3ccccc3c2=O)cc1 | 6530 | 43.3 | 55.9 | 8.5 | 
CN(C)CCCCOC(=O)Nc1ccc(Cn2nc(-c3ccccc3C(F)(F)F)c3ccccc3c2=O)cc1 | 1990 | 3.37 | 35.7 | 18 | 
CN(C)CCCCOC(=O)Nc1ccccc1Cn1nc(-c2ccc(F)cc2)c2ccccc2c1=O | 2830 | 13.2 | 48.5 | 17.1 | 
CN(C)CCCCOC(=O)Nc1ccc(Cn2nc(-c3ccc(C(F)(F)F)cc3)c3ccccc3c2=O)cc1 | 1470 | 6.61 | 3.36 | 2.3 | 
CN(C)CCCCOC(=O)Nc1ccc(Cn2nc(-c3ccccc3C#N)c3ccccc3c2=O)cc1 | 5520 | 12.4 | 90.7 | 16.4 | 
CN(C)CCCCOC(=O)Nc1ccc(Cn2nc(-c3cccc(C#N)c3)c3ccccc3c2=O)cc1 | 1720 | 5.09 | 17.2 | 10 | 
CN(C)CCCCNC(=O)Nc1ccc(Cn2nc(-c3ccc(F)cc3)c3ccccc3c2=O)cc1 |  |  | 46.6 | 10.7 | 
CCCCOC(=O)Nc1ccc(Cn2nc(-c3ccc(F)cc3)c3ccccc3c2=O)cc1 |  |  | 19.5 | 14.3 | 
COc1ccc(-c2nn(Cc3ccc(NC(=O)OCCCCN(C)C)cc3)c(=O)c3ccccc23)cc1 | 1940 | 5.88 | 20.3 | 10.5 | 
CN(C)CCCCOC(=O)Nc1ccc(Cn2nc(-c3ccccc3)c3ccccc3c2=O)cc1 | 2680 | 6.09 | 16 | 5.99 | 
CN(C)CCCCOC(=O)Nc1ccc(Cn2nc(-c3ccncc3)c3ccccc3c2=O)cc1 | 22900 | 40.9 | 62.7 | 2.7 | 
COc1ccccc1-c1nn(Cc2ccc(NC(=O)OCCCCN(C)C)cc2)c(=O)c2ccccc12 | 1400 | 5.44 | 44.8 | 32 | 
Nc1ccc(Cn2nc(-c3ccc(F)cc3)c3ccccc3c2=O)cc1 | 20000 | > 80 | > 80 | > 4 | 
CN(C)CCCCOC(=O)Nc1ccc(Cn2nc(-c3cccc(F)c3)c3ccccc3c2=O)cc1 | 1510 | 8.24 | 37.4 | 24.7 | 

Continued, in another order:

IC50 (dengue virus type 2) [nM] | IC90 (dengue virus type 2) [µM] | Compound | CC50 at 48 h [1] [µM] | selectivity ratio [2] | further results
700 | 7.07 | CN(C)CCCCOC(=O)Nc1ccc(Cn2nc(-c3ccc(C#N)cc3)c3ccccc3c2=O)cc1 | 37 | 52.8 | 
1320 | 8.79 | CN(C)CCCCOC(=O)Nc1ccc(Cn2nc(-c3ccccc3F)c3ccccc3c2=O)cc1 | 52.5 | 39.8 | 
1000 | 8.42 | CN(C)CCCC(=O)Nc1ccc(Cn2nc(-c3ccc(F)cc3)c3ccccc3c2=O)cc1 | 38.2 | 38.2 | 
640 | 4.65 | CN(C)CCCCOC(=O)Nc1cccc(Cn2nc(-c3ccc(F)cc3)c3ccccc3c2=O)c1 | 8.51 | 13.3 | 
1270 | 5.57 | CC(c1ccc(NC(=O)OCCCCN(C)C)cc1)n1nc(-c2ccc(F)cc2)c2ccccc2c1=O (stereo not given) | 15.2 | 11.9 | 
130 | 1.15 | CN(C)CCCCOC(=O)Nc1ccc(Cn2nc(-c3cccc(C(F)(F)F)c3)c3ccccc3c2=O)cc1 | 11.6 | 89.2 | CL (Mus musculus [3]): 50 mL/kg/h; Vdss (Mus musculus [4]): 17137 mL/kg; Tmax [5]: 8 h; t1/2 (Mus musculus [6]): 4.33 h; half-life [7]: 175 min; Cmax [8]: 94.5 ng/mL; AUClast (Mus musculus [9]): 505 ng·h/mL; AUC(0-t) [10]: 883 ng·h/mL; bioavailability [11]: 34.9%
620 | 4.27 | CN(C)CCCCOC(=O)Nc1ccc(Cn2nc(-c3ccc(F)cc3)c3ccccc3c2=O)cc1 | 19 | 30.7 | 
340 | 1.58 | COc1cccc(-c2nn(Cc3ccc(NC(=O)OCCCCN(C)C)cc3)c(=O)c3ccccc23)c1 | 17.6 | 51.8 | 
600 | 62.4 | CN(C)CCCCOC(=O)Nc1ccc(Cn2nc(-c3cncnc3)c3ccccc3c2=O)cc1 | 65.3 | 109 | 
